Measured values reported in ChEMBL document CHEMBL2086373, “Identification and In-Vitro ADME Assessment of a Series of Novel Anti-Malarial Agents Suitable for Hit-to-Lead Chemistry” (ACS Med Chem Lett, 2012).
≈ marks a conversion by molar mass, not a printed value. Calls of active or inactive are those of the source. The calls are words filed in the database; no cut-off is given here.

Key:
Plasmodium falciparum = assay: Antiplasmodium activity against chloroquine-sensitive Plasmodium falciparum NF54 assessed as inhibition of [3H[hypoxanthine incorporation; type: functional, organism-based
In short: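 Run at Swiss TPH on P. falciparum NF54 (3D7 is a clone of it). Read-out is 3H-hypoxanthine incorporation. IC50 is the mean of ≥2 experiments.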

[1] = Kinetic solubility of the compound in phosphate buffered saline after 2 hrs at pH 7.4; type: physicochemical; settings: read-out: Kinetic_solubility
In short: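 Kinetic solubility measured in PBS, pH 7.4.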

[2] = […]-phosphate buffered saline partition coefficient, log D after 5 hrs by LC-UV analysis at pH 7.4; type: physicochemical; settings: octan-1-ol/phosphate buffered saline
In short: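 Log D from partition between octan-1-ol and phosphate-buffered PBS at pH 7.4.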

[3] = Efflux ratio of apparent permeability across human Caco2 cells at 10 uM after 60 mins; type: ADME, cell-based; settings: Caco-2
In short: (§1)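 Apical and basal chambers in HBSS, pH 7.4. Compound at 10 μM added to the donor side at time zero. Donor and acceptor chambers both sampled after 60 min at 37 °C. A>B permeability reported in 10^-6 cm/s, plus efflux ratio.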

[4] = Metabolic stability in human hepatic microsomes assessed as % turnover at 1 uM after 40 mins by LC/MS/MS analysis; settings: liver microsomes
[5] = Apparent permeability of the compound from apical to basal side of human Caco2 cells at 10 uM after 60 mins; type: ADME, cell-based; settings: Caco-2; in short: as §1
Plasmodium berghei [6] = assay: Antimalarial activity against GFP-transfected Plasmodium berghei ANKA infected in mouse assessed as change in host survival time at 50 mg/kg, sc administered QD for 4 days relative to untreated control; type: functional, organism-based; set-up: dose 50 mg/kg
In short: (§2)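 Peters 4-day test: 50 mg/kg given sc once daily for 4 days. Parasitemia reduction and survival days are compared against infected, untreated control animals.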

Plasmodium berghei [7] = assay: Antimalarial activity against GFP-transfected Plasmodium berghei ANKA infected in mouse assessed as reduction in parasitemia at 50 mg/kg, sc administered QD for 4 days relative to vehicle-treated control; type: functional; set-up: scale not given: the % may be the effect or the level left; settings: route subcutaneous; in short: as §2

IC50 (Plasmodium falciparum) | SMILES | other results
10800 nM | O=C(Nc1cccc2[nH]c(C(F)(F)F)nc12)c1ccc(Cl)cc1 | –
9900 nM | COc1ccc(CNc2cccc3[nH]c(C)nc23)cc1 | –
> 100000 nM | Cc1nnc(N2CCOCC2)c2nn(-c3ccccc3)c(C)c12 | –
5170 nM | Cc1sc2ncnc(Sc3nnc(C(F)(F)F)n3C)c2c1C | –
490 nM | Fc1ccc(CNc2cccc3[nH]c(C(F)(F)F)nc23)cc1 | solubility kinetic at 2 h [1]: < 5 µM; logD at 5 h [2]: 2; efflux ratio at 1 h, 10 µM [3]: 0.43; % turnover at 40 min, 1 µM [4]: 19%; Papp A→B at 1 h, 10 µM [5]: 1.5 ×10⁻⁶ cm/s
> 100000 nM | O=C(Cc1ccccc1)Nc1cccc2[nH]c(C(F)(F)F)nc12 | –
460 nM | Cc1sc2ncnc(Sc3nnc4ccccn34)c2c1C | –
> 100000 nM | Cc1nc(NC2=NCCC(=O)N2)nc2ccccc12 | –
16000 nM | CCOc1nnc(C)c2c(C)n(-c3cccc(OC)c3)nc12 | –
340 nM | CCOc1ccc(-n2nc3c(Cl)nnc(C)c3c2C)cc1 | –
3740 nM | CC(=O)/N=C(/NC(C)=O)Nc1nc(C)c2cc(C)ccc2n1 | –
> 100000 nM | Cc1ccc(-n2nc3c(C)nnc(C)c3c2C)cc1 | –
310 nM | Cc1ccc(-n2nc3c(Cl)nnc(C)c3c2C)cc1 | –
1480 nM | Cn1c(Sc2ncnc3sccc23)nnc1C1CC1 | –
1580 nM | CCCCN1CN=C(Nc2nc(C)c3ccccc3n2)NC1 | –
1160 nM | CCc1nnc(Sc2ncnc3sccc23)[nH]1 | –
420 nM | Cc1nnc(Cl)c2nn(-c3ccc(Cl)cc3)c(C)c12 | –
150 nM | c1ccn2c(Sc3ncnc4sccc34)nnc2c1 | solubility kinetic at 2 h [1]: 20 µM (≈ 5.71 µg/mL); logD at 5 h [2]: > 3.8; efflux ratio at 1 h, 10 µM [3]: 0.28; % turnover at 40 min, 1 µM [4]: 50%; Activity (Plasmodium berghei [6]): inactive; Activity (Plasmodium berghei [7]): 34%; Papp A→B at 1 h, 10 µM [5]: 50 ×10⁻⁶ cm/s
280 nM | Cc1nnc(Cl)c2nn(-c3cccc(Cl)c3)c(C)c12 | –
430 nM | Cc1nnc(Cl)c2nn(-c3ccccc3)c(C)c12 | –
150 nM | Cc1ccc(-n2c(Sc3ncnc4sccc34)nnc2N2CCCC2)cc1 | –
2670 nM | c1ccc(-c2csc3ncnc(Sc4nnc5ccccn45)c23)cc1 | –
> 100000 nM | Cc1nnc(C)c2c(C)n(-c3ccc4c(c3)OCO4)nc12 | –
> 100000 nM | Cc1ccc(S(=O)(=O)Nc2cccc3[nH]c(C(F)(F)F)nc23)cc1 | –
> 100000 nM | COc1cccc(-n2nc3c(C)nnc(C)c3c2C)c1 | –
740 nM | COc1nc(NC(=N)N)nc2ccc(C)cc12 | –
3930 nM | COc1ccc(CNc2cccc3[nH]c(C(F)(F)F)nc23)cc1 | –
